According to ChEMBL document CHEMBL1165965, “Synthesis and structure-activity relationships of 1,2,3,4-tetrahydropyrido[2,3-b]pyrazines as potent and selective inhibitors of the anaplastic lymphoma kinase” (Bioorg Med Chem, 2010):

Key:
[1] = biological target: Mitogen-activated protein kinase kinase kinase kinase 4 (Homo sapiens) (UniProt O95819); experiment: Inhibition of MAP4K4 at 1 uM
How it was run: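 Single-concentration screen on the Ambit KINOMEscan platform, run against a panel of 250–400 kinases. Per-kinase inhibition was also summarized as S(90), the fraction of kinases inhibited by more than 90%.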

[2] = biological target: Maternal embryonic leucine zipper kinase (Homo sapiens) (UniProt Q14680); experiment: Inhibition of MELK at 1 uM
How it was run: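 Kinase-panel screen using KINOMEscan technology, with 250–400 kinases per panel. Each compound was tested at a single concentration, and inhibition of each kinase was recorded. Selectivity was summarised as S(90), the fraction of kinases inhibited by more than 90%.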

[3] = biological target: Phosphatidylinositol 4,5-bisphosphate 3-kinase catalytic subunit beta isoform (Homo sapiens) (UniProt P42338); experiment: Inhibition of PIK3CB at 1 uM
[4] = biological target: T1, Phosphatidylinositol 4,5-bisphosphate 3-kinase catalytic subunit delta isoform (Homo sapiens) (UniProt O00329); experiment: Inhibition of PIK3CD at 1 uM
T1 sequence (whole entry): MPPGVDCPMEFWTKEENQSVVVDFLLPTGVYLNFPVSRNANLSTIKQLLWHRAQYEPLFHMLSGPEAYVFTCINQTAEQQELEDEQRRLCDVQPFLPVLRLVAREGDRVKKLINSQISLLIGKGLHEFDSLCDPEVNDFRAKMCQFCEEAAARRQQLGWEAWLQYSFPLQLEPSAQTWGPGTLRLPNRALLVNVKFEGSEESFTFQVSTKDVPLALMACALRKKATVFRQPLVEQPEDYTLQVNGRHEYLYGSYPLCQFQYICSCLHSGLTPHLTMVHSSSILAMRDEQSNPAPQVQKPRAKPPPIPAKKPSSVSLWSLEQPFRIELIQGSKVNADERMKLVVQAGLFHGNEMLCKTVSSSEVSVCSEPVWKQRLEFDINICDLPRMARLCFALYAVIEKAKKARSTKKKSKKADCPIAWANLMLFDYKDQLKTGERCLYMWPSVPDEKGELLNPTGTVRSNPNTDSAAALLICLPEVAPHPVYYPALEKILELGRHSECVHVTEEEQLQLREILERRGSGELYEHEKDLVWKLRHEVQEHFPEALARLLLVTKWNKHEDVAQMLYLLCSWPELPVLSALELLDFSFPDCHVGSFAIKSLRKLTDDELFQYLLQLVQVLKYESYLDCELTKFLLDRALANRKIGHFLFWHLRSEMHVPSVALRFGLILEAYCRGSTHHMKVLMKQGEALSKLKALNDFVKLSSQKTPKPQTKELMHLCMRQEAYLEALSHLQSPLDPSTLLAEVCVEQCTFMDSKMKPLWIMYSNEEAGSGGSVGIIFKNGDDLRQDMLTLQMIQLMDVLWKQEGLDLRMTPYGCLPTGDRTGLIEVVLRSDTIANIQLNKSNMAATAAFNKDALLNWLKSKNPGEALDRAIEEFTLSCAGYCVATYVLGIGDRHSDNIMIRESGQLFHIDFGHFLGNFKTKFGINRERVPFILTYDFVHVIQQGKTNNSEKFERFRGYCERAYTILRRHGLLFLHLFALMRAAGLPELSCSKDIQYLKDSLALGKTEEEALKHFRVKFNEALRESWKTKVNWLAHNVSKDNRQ

[5] = biological target: T2, Serine/threonine-protein kinase TAO3 (Homo sapiens) (UniProt Q9H2K8); experiment: Inhibition of TAOK3 at 1 uM
T2 sequence (whole entry): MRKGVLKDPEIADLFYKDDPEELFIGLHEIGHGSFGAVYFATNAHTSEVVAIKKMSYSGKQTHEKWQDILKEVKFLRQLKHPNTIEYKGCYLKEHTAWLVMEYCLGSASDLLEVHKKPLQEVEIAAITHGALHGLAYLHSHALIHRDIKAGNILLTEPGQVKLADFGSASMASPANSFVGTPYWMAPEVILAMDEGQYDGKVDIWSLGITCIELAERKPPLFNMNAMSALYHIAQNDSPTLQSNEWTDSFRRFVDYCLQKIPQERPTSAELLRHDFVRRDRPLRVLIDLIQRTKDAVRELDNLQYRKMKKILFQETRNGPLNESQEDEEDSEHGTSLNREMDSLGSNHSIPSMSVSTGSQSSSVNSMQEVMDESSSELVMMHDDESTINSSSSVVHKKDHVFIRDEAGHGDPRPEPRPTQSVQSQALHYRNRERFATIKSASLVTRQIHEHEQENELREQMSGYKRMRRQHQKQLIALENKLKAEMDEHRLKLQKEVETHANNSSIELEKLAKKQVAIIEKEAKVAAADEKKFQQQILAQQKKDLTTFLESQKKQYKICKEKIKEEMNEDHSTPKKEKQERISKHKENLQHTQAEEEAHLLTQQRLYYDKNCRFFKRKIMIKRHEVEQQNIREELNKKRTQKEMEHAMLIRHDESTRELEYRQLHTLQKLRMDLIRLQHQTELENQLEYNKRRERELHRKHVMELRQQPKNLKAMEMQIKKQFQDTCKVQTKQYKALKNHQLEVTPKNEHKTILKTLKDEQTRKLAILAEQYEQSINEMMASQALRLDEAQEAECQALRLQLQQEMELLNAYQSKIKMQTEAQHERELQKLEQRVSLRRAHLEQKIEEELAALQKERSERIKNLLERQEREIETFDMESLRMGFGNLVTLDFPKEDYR

[6] = biological target: T3, Serine/threonine-protein kinase TBK1 (Homo sapiens) (UniProt Q9UHD2); experiment: Inhibition of TBK1 at 1 uM
T3 sequence (whole entry): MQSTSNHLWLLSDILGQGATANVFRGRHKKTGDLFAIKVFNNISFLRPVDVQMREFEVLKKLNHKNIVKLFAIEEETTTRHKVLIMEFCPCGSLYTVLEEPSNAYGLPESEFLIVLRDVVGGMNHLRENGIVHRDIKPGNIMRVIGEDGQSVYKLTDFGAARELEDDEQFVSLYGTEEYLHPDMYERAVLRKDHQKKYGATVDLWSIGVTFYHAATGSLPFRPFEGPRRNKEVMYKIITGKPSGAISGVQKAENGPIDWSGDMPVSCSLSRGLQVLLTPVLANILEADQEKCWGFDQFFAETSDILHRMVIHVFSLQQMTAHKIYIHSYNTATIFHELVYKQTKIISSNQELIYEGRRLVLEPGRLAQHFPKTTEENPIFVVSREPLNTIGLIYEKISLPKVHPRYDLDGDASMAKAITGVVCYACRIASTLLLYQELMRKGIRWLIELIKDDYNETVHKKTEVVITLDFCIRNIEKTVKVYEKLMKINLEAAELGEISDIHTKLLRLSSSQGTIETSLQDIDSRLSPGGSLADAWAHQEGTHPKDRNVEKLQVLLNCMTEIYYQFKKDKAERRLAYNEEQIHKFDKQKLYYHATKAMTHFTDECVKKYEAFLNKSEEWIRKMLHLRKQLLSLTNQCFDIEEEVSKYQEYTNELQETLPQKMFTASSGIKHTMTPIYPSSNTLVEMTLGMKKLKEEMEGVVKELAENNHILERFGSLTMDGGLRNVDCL

[7] = biological target: Dual specificity testis-specific protein kinase 1 (Homo sapiens) (UniProt Q15569); experiment: Inhibition of TESK1 at 1 uM
Sequence of Dual specificity testis-specific protein kinase 1 (Homo sapiens) (Q15569 whole entry, looked up): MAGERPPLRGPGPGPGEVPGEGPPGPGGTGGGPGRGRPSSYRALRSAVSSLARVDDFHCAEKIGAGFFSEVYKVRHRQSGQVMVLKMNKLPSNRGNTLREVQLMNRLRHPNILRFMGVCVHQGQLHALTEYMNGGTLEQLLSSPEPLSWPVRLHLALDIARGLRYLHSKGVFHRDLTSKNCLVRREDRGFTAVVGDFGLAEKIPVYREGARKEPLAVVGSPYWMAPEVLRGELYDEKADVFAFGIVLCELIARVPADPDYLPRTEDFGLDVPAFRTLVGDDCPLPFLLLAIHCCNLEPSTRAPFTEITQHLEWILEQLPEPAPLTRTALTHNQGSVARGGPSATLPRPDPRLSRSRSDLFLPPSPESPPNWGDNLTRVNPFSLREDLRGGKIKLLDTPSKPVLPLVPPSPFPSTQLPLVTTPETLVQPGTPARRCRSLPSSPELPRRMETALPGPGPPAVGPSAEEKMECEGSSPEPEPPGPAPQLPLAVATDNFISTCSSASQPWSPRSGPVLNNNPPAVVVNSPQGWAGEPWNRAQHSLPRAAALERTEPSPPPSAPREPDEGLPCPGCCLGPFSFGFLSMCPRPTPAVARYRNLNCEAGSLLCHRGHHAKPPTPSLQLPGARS

Sequence of Maternal embryonic leucine zipper kinase (Homo sapiens) (Q14680 whole entry, looked up): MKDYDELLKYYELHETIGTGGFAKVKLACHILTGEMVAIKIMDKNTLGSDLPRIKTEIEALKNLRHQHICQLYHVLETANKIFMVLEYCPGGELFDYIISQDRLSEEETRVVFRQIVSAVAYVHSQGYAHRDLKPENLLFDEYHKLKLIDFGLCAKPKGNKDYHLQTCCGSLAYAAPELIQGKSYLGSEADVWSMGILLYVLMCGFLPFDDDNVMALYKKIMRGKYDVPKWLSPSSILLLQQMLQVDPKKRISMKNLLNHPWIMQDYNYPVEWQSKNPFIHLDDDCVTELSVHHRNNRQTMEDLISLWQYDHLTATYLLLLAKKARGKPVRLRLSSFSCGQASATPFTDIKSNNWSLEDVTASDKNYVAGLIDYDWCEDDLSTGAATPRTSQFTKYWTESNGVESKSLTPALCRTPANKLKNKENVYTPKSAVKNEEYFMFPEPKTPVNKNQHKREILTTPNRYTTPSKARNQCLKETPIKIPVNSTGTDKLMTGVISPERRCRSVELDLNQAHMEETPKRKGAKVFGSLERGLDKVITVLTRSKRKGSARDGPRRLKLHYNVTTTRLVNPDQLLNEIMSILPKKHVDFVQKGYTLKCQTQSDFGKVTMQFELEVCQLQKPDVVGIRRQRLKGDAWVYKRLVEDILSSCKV
Sequence of Mitogen-activated protein kinase kinase kinase kinase 4 (Homo sapiens) (O95819 2-1239 limits assumed): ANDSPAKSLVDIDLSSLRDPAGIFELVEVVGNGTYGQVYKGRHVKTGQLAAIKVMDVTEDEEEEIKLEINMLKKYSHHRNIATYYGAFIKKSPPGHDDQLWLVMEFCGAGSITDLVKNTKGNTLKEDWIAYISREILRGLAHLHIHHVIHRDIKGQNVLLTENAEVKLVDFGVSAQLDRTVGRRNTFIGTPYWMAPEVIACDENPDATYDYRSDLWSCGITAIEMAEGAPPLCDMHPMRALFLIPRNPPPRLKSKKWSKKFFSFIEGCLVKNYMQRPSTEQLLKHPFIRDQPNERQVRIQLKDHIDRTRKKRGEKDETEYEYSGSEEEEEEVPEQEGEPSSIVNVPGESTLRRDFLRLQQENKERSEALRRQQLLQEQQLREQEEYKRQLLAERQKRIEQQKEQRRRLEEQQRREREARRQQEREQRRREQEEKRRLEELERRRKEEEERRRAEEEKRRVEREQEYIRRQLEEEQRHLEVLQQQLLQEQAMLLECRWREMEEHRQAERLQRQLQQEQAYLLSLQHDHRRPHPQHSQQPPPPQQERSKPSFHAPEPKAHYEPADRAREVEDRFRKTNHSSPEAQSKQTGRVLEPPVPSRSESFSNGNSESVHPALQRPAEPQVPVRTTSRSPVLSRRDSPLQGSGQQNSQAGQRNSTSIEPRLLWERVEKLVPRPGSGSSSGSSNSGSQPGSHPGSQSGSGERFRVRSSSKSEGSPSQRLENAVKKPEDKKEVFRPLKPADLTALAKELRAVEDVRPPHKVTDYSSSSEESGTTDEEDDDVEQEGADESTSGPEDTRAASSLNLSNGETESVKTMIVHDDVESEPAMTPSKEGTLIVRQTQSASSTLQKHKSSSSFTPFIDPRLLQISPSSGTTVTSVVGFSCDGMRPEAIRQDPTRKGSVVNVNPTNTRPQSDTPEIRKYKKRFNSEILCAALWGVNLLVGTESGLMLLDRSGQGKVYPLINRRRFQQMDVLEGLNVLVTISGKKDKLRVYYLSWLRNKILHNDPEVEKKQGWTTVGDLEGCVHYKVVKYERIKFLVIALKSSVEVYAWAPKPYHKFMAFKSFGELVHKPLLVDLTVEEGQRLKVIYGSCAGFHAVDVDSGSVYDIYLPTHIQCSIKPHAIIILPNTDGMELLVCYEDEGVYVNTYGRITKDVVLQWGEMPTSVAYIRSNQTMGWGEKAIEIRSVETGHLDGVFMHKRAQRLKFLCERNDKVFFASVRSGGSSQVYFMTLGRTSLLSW
Sequence of Phosphatidylinositol 4,5-bisphosphate 3-kinase catalytic subunit beta isoform (Homo sapiens) (P42338 whole entry, looked up, canonical isoform): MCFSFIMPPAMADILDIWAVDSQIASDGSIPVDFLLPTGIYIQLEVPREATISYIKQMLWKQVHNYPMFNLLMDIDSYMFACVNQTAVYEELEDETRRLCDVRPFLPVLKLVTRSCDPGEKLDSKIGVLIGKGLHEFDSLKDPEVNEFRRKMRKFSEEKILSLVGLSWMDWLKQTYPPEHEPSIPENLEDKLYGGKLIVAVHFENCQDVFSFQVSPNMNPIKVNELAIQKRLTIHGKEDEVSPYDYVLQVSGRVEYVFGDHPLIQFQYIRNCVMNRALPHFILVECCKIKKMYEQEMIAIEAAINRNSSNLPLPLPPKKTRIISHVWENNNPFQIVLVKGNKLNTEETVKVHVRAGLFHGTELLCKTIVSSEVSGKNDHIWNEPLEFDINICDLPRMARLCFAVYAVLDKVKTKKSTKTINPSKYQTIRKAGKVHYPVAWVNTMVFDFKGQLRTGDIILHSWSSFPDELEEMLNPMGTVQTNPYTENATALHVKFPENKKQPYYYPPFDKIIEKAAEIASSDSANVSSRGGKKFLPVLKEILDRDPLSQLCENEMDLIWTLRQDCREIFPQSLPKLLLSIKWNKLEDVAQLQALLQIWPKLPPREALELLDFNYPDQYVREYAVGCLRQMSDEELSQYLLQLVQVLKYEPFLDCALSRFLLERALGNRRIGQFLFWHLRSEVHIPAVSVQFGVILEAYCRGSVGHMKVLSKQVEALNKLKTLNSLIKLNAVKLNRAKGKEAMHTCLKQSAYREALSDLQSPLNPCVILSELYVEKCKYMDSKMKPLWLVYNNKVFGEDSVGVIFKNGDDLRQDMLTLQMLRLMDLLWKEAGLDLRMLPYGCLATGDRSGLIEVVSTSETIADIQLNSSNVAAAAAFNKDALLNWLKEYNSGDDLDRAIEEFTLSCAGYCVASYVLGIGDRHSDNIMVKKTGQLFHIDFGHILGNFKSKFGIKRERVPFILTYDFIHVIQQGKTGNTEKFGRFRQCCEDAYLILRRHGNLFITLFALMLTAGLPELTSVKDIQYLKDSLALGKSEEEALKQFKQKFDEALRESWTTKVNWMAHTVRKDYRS

Row | SMILES | inhibition [1] [%] | inhibition [2] [%] | inhibition [3] [%] | inhibition [4] [%] | inhibition [5] [%] | inhibition [6] [%] | inhibition [7] [%]
1 | COC1CCN(C(=O)c2ccc(-c3cnc4c(c3)N(Cc3cc(Cl)ccc3C(F)(F)F)CCN4)cc2)CC1 | < 50 | < 50 |  |  |  |  | < 50
2 | O=C(c1ccc(-c2cnc3c(c2)N(Cc2cc(Cl)ccc2C(F)(F)F)CCN3)cc1)N1CCCCC1 | < 50 | < 50 |  |  |  |  | < 50
3 | O=C(O)c1ccc(-c2cnc3c(c2)N(Cc2cc(Cl)ccc2C(F)(F)F)CCN3)cc1 | < 50 | < 50 |  |  |  |  | < 50
4 | O=C(c1ccc(-c2cnc3c(c2)N(Cc2cc(Cl)ccc2C(F)(F)F)CCN3)cc1)N1CCC(N2CCCC2)CC1 | < 50 | < 50 |  |  |  |  | 88.5

Continued, values first:

Row | inhibition [1] [%] | inhibition [2] [%] | inhibition [3] [%] | inhibition [4] [%] | inhibition [5] [%] | inhibition [6] [%] | inhibition [7] [%] | SMILES
5 | < 50 | < 50 | < 50 | < 50 | < 50 | < 50 | < 50 | CN1CCN(c2ccc(-c3cnc4c(c3)N(Cc3cc(Cl)ccc3Cl)CCN4)cn2)CC1
6 | < 50 | < 50 | < 50 | < 50 | < 50 | < 50 | < 50 | CN1CCN(c2ccc(-c3cnc4c(c3)N(Cc3cc(Cl)ccc3C(F)(F)F)CCN4)cn2)CC1
7 | < 50 | < 50 | < 50 | < 50 | < 50 | < 50 | < 50 | FC(F)(F)c1ccc(Cl)cc1CN1CCNc2ncc(-c3ccnc(N4CCNCC4)c3)cc21
8 | < 50 | < 50 | < 50 | < 50 | < 50 | < 50 | < 50 | CC(=O)N1CCN(c2cc(-c3cnc4c(c3)N(Cc3cc(Cl)ccc3C(F)(F)F)CCN4)ccn2)CC1
9 | 76 | < 50 | < 50 | < 50 | < 50 | < 50 | < 50 | CN1CCN(c2ccc(-c3cnc4c(c3)N(Cc3c(F)ccc(F)c3Cl)CCN4)cn2)CC1
10 | < 50 | < 50 | < 50 | < 50 | < 50 | < 50 | < 50 | CN1CCN(c2ccc(-c3cnc4c(c3)N(Cc3cc(F)ccc3F)CCN4)cn2)CC1
